According to ChEMBL document CHEMBL1240476, “Synthesis and antiproliferative activity of indolizinophthalazine-5,12-dione derivatives, DNA topoisomerase IB inhibitors” (Eur J Med Chem, 2010):

What was measured:
[1] = Cytotoxicity against human GLC82 cells after 48 hrs by MTT assay; assay type: functional, cell-based; conditions: GLC82, 48 h
NCI-H460 = assay: Cytotoxicity against human NCI-H460 cells after 48 hrs by MTT assay; assay type: functional, cell-based; conditions: NCI-H460, 48 h
MCF7 = assay: Cytotoxicity against human MCF7 cells after 48 hrs by MTT assay; assay type: functional, cell-based; conditions: MCF7, 48 h
[2] = Cytotoxicity against human MCF7/ADR cells after 48 hrs by MTT assay; assay type: functional, cell-based; conditions: NCI/ADR-RES
[3] = Inhibition of topoisomerase 1B-mediated relaxation of supercoiled pBR322 DNA at 125 uM after 30 mins by agarose gel electrophoresis
Outline: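 TOP1-mediated relaxation of supercoiled DNA: enzyme and DNA incubated with serially diluted compound, 1 to 125 across four lanes. Controls were DNA without enzyme or drug, and DNA plus enzyme without drug. Read-out was the supercoiled versus relaxed DNA bands, scored as percent inhibition of TOP1 catalytic activity.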

[4] = Inhibition of topoisomerase 1B-mediated relaxation of supercoiled pBR322 DNA at 1 uM after 30 mins by agarose gel electrophoresis
Outline: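 TOP1 relaxation of supercoiled DNA was run with enzyme, DNA and serially diluted drug (1 to 125). Controls were DNA without enzyme or drug, and DNA plus enzyme without drug. Supercoiled and relaxed DNA bands were resolved by gel and compared.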

SMILES	IC50 [1] [µM]	IC50 (NCI-H460) [µM]	IC50 (MCF7) [µM]	IC50 [2] [µM]	inhibition [3] [%]	inhibition [4] [%]
O=C1c2cnncc2C(=O)c2c1cc1ccccn21	10.8	11.4	14.7	11.7		
N#Cc1c2c(n3ccccc13)C(=O)c1cnncc1C2=O	1.13	9.32	1.09	0.81	100	23
CC(=O)c1c2c(n3cccc(F)c13)C(=O)c1cnncc1C2=O	1.85	10.6	10.7	13.2		
CCOC(=O)c1c2c(n3cccc(Cl)c13)C(=O)c1cnncc1C2=O	1.09	1.44	1.2	1.6		
CC[C@@]1(O)C(=O)OCc2c1cc1n(c2=O)Cc2cc3ccccc3nc2-1 [CAMPTOTHECIN]	> 25	> 25			73	
Cc1c2c(n3ccccc13)C(=O)c1cnncc1C2=O	1.92	1.21	1.67	14.1		
CCOC(=O)c1c2c(n3ccccc13)C(=O)c1cnncc1C2=O	> 25	> 25	> 25	> 25		
CCOC(=O)c1c2c(n3cccc(O)c13)C(=O)c1cnncc1C2=O	11.6	23.5	20.8	> 25		
CC(=O)c1c2c(n3ccccc13)C(=O)c1cnncc1C2=O	24.7	21.3		11.2		
CCOC(=O)c1c2c(n3cc(C)ccc13)C(=O)c1cnncc1C2=O	9.87	11.1	12.2	18.7		
COC(=O)c1c2c(n3ccccc13)C(=O)c1cnncc1C2=O	13.7	9.94	23.7	17		
CCOC(=O)c1c2c(n3cccc(C)c13)C(=O)c1cnncc1C2=O	10.3	1.18	1.22	1.55		
